Active and inactive are the calls of the source. The calls are words filed in the database; no cut-off is given here.
Tests used:
[1] = Cytotoxicity against human MT2 cells assessed as inhibition of cell proliferation after 5 days by luminescence assay; format: cell-based
Procedure, shortened: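 Uninfected MT-2 cells at 3 × 10^3 cells/well were run on replicate plates alongside the antiviral assay, with 3-fold serial compound dilutions in triplicate and 0.5% DMSO final. After 5 days at 37 °C, viability was read by CellTiter-Glo luminescence. CC50 came from non-linear regression of multiple data sets.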

Mus musculus [2] = organism: Mus musculus; experiment: Immunomodulatory activity in C57BL/6 mouse peritoneal cells assessed as inhibition of LPS-induced NO production at 25 uM after 24 hrs by Griess reagent method; format: functional
Procedure, shortened: (§1)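 Peritoneal cells pooled from 4 female C57BL/6 mice (8–10 weeks) were seeded at 2 × 10^6 cells/mL in complete RPMI-1640 with 10% FBS, at 37 °C and 5% CO2. Compound was given alone or with IFN-γ (5000 pg/mL) or IFN-γ plus E. coli LPS (100 pg/mL) for 24 h. Supernatant nitrite was measured with Griess reagent (5 min, A540) against a nitrite calibration curve.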

[3] = test system: Human immunodeficiency virus 1; experiment: Antiviral activity against HIV1 3B infected in human MT-2 cells assessed as reduction in virus-induced cytopathic effect after 5 days by luminescence assay; format: functional, organism-based; conditions: Human immunodeficiency virus 1, 3B, MT2, 120 h
Procedure, shortened: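 MT-2 cells were kept below 0.6 × 10^6 cells/mL and infected in bulk with HIV-1 IIIB for 3 h at MOI 0.0055. They were seeded at 3 × 10^3 cells/well with 3-fold serial compound dilutions in triplicate, 0.5% DMSO final. After 5 days at 37 °C, cytopathic effect was read by CellTiter-Glo luminescence. EC50 came from non-linear regression of multiple data sets.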

Mus musculus [4] = organism: Mus musculus; experiment: Immunostimulatory activity in C57BL/6 mouse peritoneal cells assessed as stimulation of LPS-induced NO production at 25 uM after 24 hrs by Griess reagent method; format: functional; procedure, shortened: as §1
CCRF-CEM = experiment: Antiproliferative activity against human CCRF-CEM after 72 hrs by XTT assay; format: functional, cell-based
Procedure, shortened: (§2)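 CCRF-CEM, HL-60 and HeLa S3 cells were grown in RPMI 1640 with 5% calf fetal serum, and Hep G2 cells in Eagle's MEM with 10% calf fetal serum. Cells were exposed to compound, and growth was ended 72 h after drug addition. Viability was then quantified by the XTT spectrophotometric assay.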

[5] = Antiproliferative activity against human HepG2 after 72 hrs by XTT assay; format: functional; conditions: HepG; procedure, shortened: as §2
HL-60 = experiment: Antiproliferative activity against human HL60 after 72 hrs by XTT assay; format: functional, cell-based; conditions: HL-60, 72 h; procedure, shortened: as §2
[6] = Antiproliferative activity against human HeLaS3 after 72 hrs by XTT assay; format: functional; conditions: HeLa S3, 72 h; procedure, shortened: as §2

SMILES	EC50 [3] [nM]	IC50 (CCRF-CEM) [nM]	IC50 (HL-60) [nM]	CC50 at 120 h [1] [nM]	inhibition (Mus musculus [2])	Activity (Mus musculus [4])	IC50 [5] [nM]	IC50 [6] [nM]
CCOC(=O)[C@H](C)NP(=O)(CO[C@H](C)Cn1cnc2c(N)nc(F)nc21)N[C@@H](C)C(=O)OCC	5510	–	–	> 100000	inactive	inactive	–	–
C[C@H](Cn1cnc2c(N)nc(F)nc21)OCP(=O)(O)O	> 85300	–	–	> 100000	–	–	–	–
CCOC(=O)[C@H](C)NP(=O)(COCCn1cnc2c(NC3CC3)nc(N)nc21)N[C@@H](C)C(=O)OCC [RABACFOSADINE]	–	480	780	–	inactive	inactive	1740	2150
CCOC(=O)[C@H](C)NP(=O)(COCCn1cnc2c(=O)[nH]c(N)nc21)N[C@@H](C)C(=O)OCC	–	1220	3020	–	inactive	inactive	2320	3940
Nc1nc(NC2CC2)c2ncn(C[C@@H](CF)OCP(=O)(O)O)c2n1	13200	–	–	> 100000	–	–	–	–
CCOC(=O)[C@H](C)NP(=O)(CO[C@H](CF)Cn1cnc2c(NC3CC3)nc(N)nc21)N[C@@H](C)C(=O)OCC	10700	–	–	> 100000	inactive	inactive	–	–
CCOC(=O)[C@H](C)NP(=O)(COCCn1cnc2c(NC3CCCCCCC3)nc(N)nc21)N[C@@H](C)C(=O)OCC	–	–	–	–	inactive	inactive	–	–

Continued, in another order:

EC50 [3] [nM]	IC50 (CCRF-CEM) [nM]	IC50 (HL-60) [nM]	SMILES	CC50 at 120 h [1] [nM]	inhibition (Mus musculus [2])	Activity (Mus musculus [4])	IC50 [5] [nM]	IC50 [6] [nM]
940	–	–	C[C@H](Cn1cnc2c(N)nc(N)nc21)OCP(=O)(O)O	> 100000	–	–	–	–
290	–	–	CCOC(=O)[C@H](C)NP(=O)(CO[C@H](C)Cn1cnc2c(N)nc(N)nc21)N[C@@H](C)C(=O)OCC	> 100000	inactive	inactive	–	–
540	–	–	CCOC(=O)[C@H](C)NP(=O)(CO[C@H](CF)Cn1cnc2c(N)ncnc21)N[C@@H](C)C(=O)OCC	> 100000	inactive	inactive	–	–
1130	–	–	CCOC(=O)[C@H](C)NP(=O)(COCCOc1cc(N)nc(N)n1)N[C@@H](C)C(=O)OCC	73300	inactive	inactive	–	–
